The values that follow come from ChEMBL document CHEMBL1155496, “Discovery of pyrazolyl propionyl cyclohexenamide derivatives as full agonists for the high affinity niacin receptor GPR109A” (Bioorg Med Chem Lett, 2010).

Where only a bound is given, the exact number is not on record here.

In data set [1] the target is Hydroxycarboxylic acid receptor 2 (Homo sapiens) (UniProt Q8TDS4). In words: Serum shift in 3H-niacin binding to GPR109A receptor with 4% human serum.
A short description of data set [2]: Half life in mouse at 1 mg/kg, iv and 2 mg/kg, po. As to conditions: in vivo. It is filed as ADME, organism-based. An outline of the steps: (§1)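 Formulated at 0.2 mg/mL in ethanol/PEG/water (10:40:50). Dosed 1 mg/kg IV and 2 mg/kg PO, n = 3 per route. Blood was protein-precipitated with acetonitrile and drug concentration measured by LC/MS/MS.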
A short description of data set [3]: Volume of distribution at steady state in mouse at 1 mg/kg, iv and 2 mg/kg, po. As to conditions: in vivo, read-out: Vdss. Type of data set: ADME, organism-based. In short, it runs like this: as §1
Data set [4] can be described thus: Bioavailability in mouse at 1 mg/kg, iv and 2 mg/kg, po. It is filed as ADME, organism-based. As to conditions: in vivo. In short, it runs like this: as §1
The nature of data set [5]: Cmax in mouse at 1 mg/kg, iv and 2 mg/kg, po. Type of data set: ADME, organism-based. As to conditions: in vivo. In short, it runs like this: as §1
Data set [6] in a line: Clearance in mouse at 1 mg/kg, iv and 2 mg/kg, po. Type of data set: ADME, organism-based. As to conditions: in vivo. In short, it runs like this: as §1
Data set [7] can be described thus: Cmax in rat at 1 mg/kg, iv and 2 mg/kg, po. It is filed as ADME, organism-based. As to conditions: in vivo. An outline of the steps: as §1
Data set [8] concerns the target T1, Cytochrome P450 2C8 (Homo sapiens, UniProt P10632).
T1 sequence (P10632 whole entry): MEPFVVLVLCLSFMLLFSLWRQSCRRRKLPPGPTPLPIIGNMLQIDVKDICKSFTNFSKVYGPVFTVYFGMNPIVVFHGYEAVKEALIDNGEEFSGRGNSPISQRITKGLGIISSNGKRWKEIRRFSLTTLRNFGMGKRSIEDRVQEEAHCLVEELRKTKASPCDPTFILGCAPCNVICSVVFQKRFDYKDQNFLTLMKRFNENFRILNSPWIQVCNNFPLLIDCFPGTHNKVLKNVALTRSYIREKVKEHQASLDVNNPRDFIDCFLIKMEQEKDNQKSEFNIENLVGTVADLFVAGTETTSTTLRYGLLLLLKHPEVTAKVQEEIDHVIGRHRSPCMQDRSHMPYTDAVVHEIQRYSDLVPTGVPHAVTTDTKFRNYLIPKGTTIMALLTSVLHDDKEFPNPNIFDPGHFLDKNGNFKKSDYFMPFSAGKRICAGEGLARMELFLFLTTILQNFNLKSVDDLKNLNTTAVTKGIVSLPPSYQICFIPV
Put plainly: Inhibition of CYP2C8 in human liver microsomes. It is filed as ADME, Microsome. In short, it runs like this:
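Human liver microsomes with taxol as substrate and montelukast as positive control. IC50 determined.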

Data set [9] can be described thus: Bioavailability in rat at 1 mg/kg, iv and 2 mg/kg, po. It is filed as ADME, organism-based. As to conditions: in vivo. In short, it runs like this: as §1
Data set [10] in a line: Half life in rat at 1 mg/kg, iv and 2 mg/kg, po. It is filed as ADME, organism-based. As to conditions: in vivo. In short, it runs like this: as §1
Data set [11] is described as follows: Clearance in rat at 1 mg/kg, iv and 2 mg/kg, po. It is filed as ADME, organism-based. As to conditions: in vivo. In short, it runs like this: as §1
Data set [12] deals with Cytochrome P450 2C9 (Homo sapiens, UniProt P11712). In words: Inhibition of CYP2C9 in human liver microsomes. It is filed as ADME, Microsome.
Chain of Cytochrome P450 2C9 (P11712 whole entry): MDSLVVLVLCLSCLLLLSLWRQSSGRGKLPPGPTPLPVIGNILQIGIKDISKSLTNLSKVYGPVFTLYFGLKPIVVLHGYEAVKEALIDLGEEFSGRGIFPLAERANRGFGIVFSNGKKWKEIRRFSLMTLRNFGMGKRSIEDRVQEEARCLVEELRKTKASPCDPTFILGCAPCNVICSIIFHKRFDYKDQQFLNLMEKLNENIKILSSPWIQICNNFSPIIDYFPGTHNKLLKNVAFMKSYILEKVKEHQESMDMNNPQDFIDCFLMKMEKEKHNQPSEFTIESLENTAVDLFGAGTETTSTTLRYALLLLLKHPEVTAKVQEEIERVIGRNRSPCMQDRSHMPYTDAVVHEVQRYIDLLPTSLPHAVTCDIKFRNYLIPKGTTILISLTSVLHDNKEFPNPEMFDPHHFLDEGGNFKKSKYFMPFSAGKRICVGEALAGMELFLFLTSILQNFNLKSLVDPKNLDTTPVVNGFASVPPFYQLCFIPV
Data set [13] in a line: Volume of distribution at steady state in rat at 1 mg/kg, iv and 2 mg/kg, po. It is filed as ADME, organism-based. As to conditions: in vivo, read-out: Vdss. In short, it runs like this:
as §1

In data set [14] the test system is Adipocyte. In words: Inhibition of lipolysis in human adipocytes assessed as free glycerol level. It is filed as functional, cell-based. In short, it runs like this:
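Lipolysis in human adipocytes; free glycerol release measured and used to calculate IC50.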

Chain of Hydroxycarboxylic acid receptor 2 (Homo sapiens) (Q8TDS4 whole entry): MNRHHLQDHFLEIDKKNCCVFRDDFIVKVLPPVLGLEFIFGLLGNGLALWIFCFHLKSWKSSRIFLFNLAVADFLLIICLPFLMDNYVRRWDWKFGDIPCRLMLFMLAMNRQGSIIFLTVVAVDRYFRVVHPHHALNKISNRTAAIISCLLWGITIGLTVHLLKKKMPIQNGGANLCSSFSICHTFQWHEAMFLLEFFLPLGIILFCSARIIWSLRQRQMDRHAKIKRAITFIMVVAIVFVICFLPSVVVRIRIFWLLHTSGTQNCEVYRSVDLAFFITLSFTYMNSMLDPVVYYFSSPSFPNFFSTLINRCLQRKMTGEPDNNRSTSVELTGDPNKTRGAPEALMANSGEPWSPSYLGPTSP

Turning to `CC(Cc1ccn(-c2ccc(O)cn2)n1)C(=O)NC1=C(C(=O)O)CCC(c2cccc(F)c2)C1` (stereo unspecified), in [1], the serum shift is 40.

In [2], `O=C(CCc1cnn(-c2ccc(O)cc2)c1)Nc1ccccc1C(=O)O` had a half-life of 3.5 h. Besides, the Vd in [3] was 3.56 L/kg. The compound also gave a bioavailability in data set [4] of 21%. In [5], this compound gave a Cmax of 480 nM. Further, the clearance in data set [6] is 17 mL/min/kg. Further, the serum shift in data set [1] is 70.

As for `CC(Cc1ccn(-c2ccc(O)cn2)n1)C(=O)NC1=C(C(=O)O)CC(c2cc(F)cc(F)c2)CC1` (stereo unspecified), in data set [7], the peak level (Cmax) was 1580 nM. For the same compound, the 50% inhibitory concentration (IC50) came to 7.7 µM in data set [8] and 23 µM in [12]. Further, the bioavailability in [9] was found to be 39%. The half-life in [10] was 5.5 h. In addition, the clearance in data set [11] worked out at 8.6 mL/min/kg. In data set [13], the Vd was determined as 0.53 L/kg. In addition, in data set [1], the serum shift is 100.

As to `CC(Cc1ccn(-c2ccc(O)cn2)n1)C(=O)NC1=C(C(=O)O)CCC(c2cccc(F)c2F)C1` (stereo unspecified), the concentration in data set [7] peaked (Cmax) at 30 nM. In addition, the bioavailability in data set [9] was 4.5%. This compound had a half-life in data set [10] of 0.74 h. Also, the clearance in data set [11] was 28 mL/min/kg. Besides, the Vd in data set [13] was found to be 0.36 L/kg. Besides, the serum shift in data set [1] was determined as 30.

The compound `O=C(CCc1cnn(-c2ccccc2)c1)Nc1ccccc1C(=O)O` yielded an IC50 in data set [12] of 15 µM. Further, in data set [1], the serum shift was found to be 40.

Regarding `CC(Cc1ccn(-c2ccc(O)cn2)n1)C(=O)NC1=C(C(=O)O)CCCC1` (stereo unspecified), in [1], the serum shift was found to be 900.

In turn, `O=C(CCc1cnn(-c2ccc(O)cn2)c1)NC1=C(C(=O)O)CCCC1` gave a half-life in data set [2] of 3.3 h. Besides, the Vd in data set [3] was found to be 0.4 L/kg. In data set [4], this compound came in with a bioavailability of 46%. The IC50 in data set [12] is > 50 µM. In data set [5], this compound had a maximum concentration (Cmax) of 11500 nM. Also, in data set [6], the clearance is 1.2 mL/min/kg. Moreover, in data set [1], the serum shift worked out at 240.

As for `Cc1c(CC(C)C(=O)NC2=C(C(=O)O)CCCC2)cnn1-c1ccc(O)cc1` (stereo unspecified), the IC50 in data set [8] was > 100 µM; in [14], 0.07 µM; in [12], > 100 µM. The half-life in [2] is 4.8 h. Moreover, in data set [3], the Vd came to 0.68 L/kg. This compound also yielded a bioavailability in data set [4] of 52%. In data set [5], this compound showed a Cmax of 4780 nM. In data set [6], this compound had a clearance of 3.5 mL/min/kg. Further, in data set [1], the serum shift came out at 50.

On to `Cc1c(CC(C)C(=O)Nc2ccccc2C(=O)O)cnn1-c1ccc(O)cc1` (stereo unspecified), for which the values for the IC50 in [8], in [14] and in data set [12] were 34 µM, 0.06 µM and 22 µM, respectively. Further, the serum shift in data set [1] worked out at 60.

In the case of `O=C(CCc1ccn(-c2ccccc2)n1)Nc1ccccc1C(=O)O`, the IC50 in [8] was 2.7 µM; in [12] it was 2.5 µM.

In data set [4], `O=C(CCc1ccc(-c2ccc(O)cc2Cl)cc1)Nc1ccccc1C(=O)O` showed a bioavailability of 4.6%. Moreover, the highest level in data set [5] (Cmax) was 930 nM. In addition, the serum shift in data set [1] was > 5000.

For the compound `CC(Cc1ccn(-c2ccc(O)cn2)n1)C(=O)Nc1ccccc1C(=O)O` (stereo unspecified), the serum shift in [1] worked out at 200.

For the compound `O=C(CCc1ccn(-c2ccc(O)cn2)n1)Nc1ccccc1C(=O)O`, in [1], the serum shift was 170.

`O=C(O)c1cccnc1` [NIACIN]: the IC50 in data set [14] turned out to be 0.08 µM.

In the case of `CC(Cc1ccn(-c2ccc(O)cn2)n1)C(=O)NC1=C(C(=O)O)CCC(c2cc(F)c(F)c(F)c2)C1` (stereo unspecified), the serum shift in data set [1] amounted to 30.

On to `CCCC1CCC(C(=O)O)=C(NC(=O)C(C)Cc2ccn(-c3ccc(O)cn3)n2)C1` (stereo unspecified), for which the serum shift in data set [1] amounted to 110.

Consider `O=C(CCc1ccn(-c2ccc(O)cn2)n1)NC1=C(C(=O)O)CCCC1`, for which, in [1], the serum shift turned out to be 1000.

On to `CC(Cc1ccn(-c2ccc(O)cn2)n1)C(=O)NC1=C(C(=O)O)CC[C@@H](C)C1` (stereo partly specified), for which the serum shift in data set [1] is 290.
